pIC50, pKd: −log10 of the molar value. Calls of active or inactive are those of the source. The calls are words filed in the database; no cut-off is given here.
How the values were obtained:
[1] = tested on: Nucleic Acid; test: Binding affinity to hairpin fluorescent labeled oligonucleotide F10T duplex DNA assessed as change in melting temperature at 1 uM after 30 secs by FRET assay
[2] = tested on: Nucleic Acid; test: Binding affinity to human fluorescent labeled oligonucleotide F21T telomeric G-quadruplex DNA assessed as change in melting temperature at 1 uM by FRET assay in presence of duplex DNA competitor ds26; format: nucleic-acid assay
[3] = tested on: Nucleic Acid; test: Binding affinity to human fluorescent labeled oligonucleotide F21T telomeric G-quadruplex DNA assessed as change in melting temperature at 1 uM after 30 secs by FRET assay; format: nucleic-acid assay
[4] = tested on: Nucleic Acid; test: Binding affinity to human biotinylated duplex DNA assessed as equilibrium dissociation constant upto 10 to 20 uM by SPR assay; format: nucleic-acid assay
Summary of the method: (§1)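 Biotinylated HTG21 (d(GGG[TTAGGG]3)) or duplex DNA was folded in 50 mM Tris-HCl pH 7.2 with 100 mM KCl. About 1000 RU was captured on flow cells 1 and 2, with the third cell as blank. Six ligand concentrations from 0.15625 µM upward were injected for 150 s association and 300 s dissociation at 25 °C. KD came from global Langmuir fitting of the kinetics.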

[5] = biological target: Telomerase reverse transcriptase (Homo sapiens, UniProt O14746); test: Inhibition of human telomerase in cell free system after 1 min by TRAP-LIG assay; conditions: in the assay text read “after 20 mins” for “after 1 min”
Summary of the method: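 TRAP-LIG used 500 ng protein extract from exponentially growing MCF-7 cells to extend 0.1 µg TS primer. The buffer was 20 mM Tris-HCl pH 8.3, 68 mM KCl, 1.5 mM MgCl2, 1 mM EGTA and 0.05% Tween 20, with 125 µM dNTPs and BSA, plus ligand at various concentrations or none. After 20 min elongation and purification, products were amplified with ACX/TS primers and Taq for 35 cycles (94 °C 30 s, 61 °C 1 min, 72 °C 1 min).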

[6] = biological target: Nucleic Acid; test: Binding affinity to human biotinylated telomeric HTG21 G-quadruplex DNA assessed as equilibrium dissociation constant by SPR assay; format: nucleic-acid assay
Summary of the method: as §1

[7] = tested on: Nucleic Acid; test: Binding affinity to human telomeric HTG21 G-quadruplex DNA after 6 hrs by CD spectroscopy; format: nucleic-acid assay
Summary of the method: (§2)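 HTG21 in 10 mM Tris-HCl pH 7.2 with 100 mM KCl was titrated with ligand at 0–5 mol equiv. Samples were heated to 95 °C, cooled slowly to room temperature and held at 4 °C for at least 6 h. CD was scanned at 230–450 nm in a 4 mm quartz cuvette with 1 nm bandwidth, 1 nm steps and 0.5 s per point.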

[8] = tested on: Nucleic Acid; test: Binding affinity to human telomeric HTG21 G-quadruplex DNA after 6 hrs in presence of K+ ions by CD spectroscopy; format: nucleic-acid assay
Summary of the method: as §2

[9] = tested on: Nucleic Acid; test: Binding affinity to A3 site of human oligonucleotide telomeric HT6 G-quadruplex DNA by NMR spectroscopy; format: nucleic-acid assay
Summary of the method: (§3)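 1H NMR titration at 400 MHz and 25 °C of 0.5 mM [d(TTAGGG)]4 in 90% H2O/10% D2O with 25 mM potassium phosphate (pH 7.0) and 150 mM KCl. Ligand:quadruplex ratios were 0, 0.25, 0.5, 1 and 2. Water was suppressed by Watergate. Shifts and broadening of DNA signals were followed. The oligonucleotide was HPLC-purified.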

[10] = tested on: Nucleic Acid; test: Binding affinity to human oligonucleotide telomeric HT6 G-quadruplex DNA by NMR spectroscopy; format: nucleic-acid assay
Summary of the method: as §3

[11] = tested on: HL-60; test: Induction of telomere shortening in human HL60 cells at 1.25 uM after 16 days by telomeric restriction fragment length assay; format: functional
Summary of the method: (§4)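 HL60 cells were treated with ligand (0.625 or 1.25 µM) or 0.1% DMSO for 16 days. Genomic DNA was digested with HinfI/RsaI and run on a 0.8% agarose gel, then blotted to nylon and fixed at 120 °C for 20 min. The blot was hybridized with a DIG-labeled telomeric probe, bound with anti-DIG-alkaline phosphatase and detected by chemiluminescence.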

[12] = tested on: HL-60; test: Cytotoxicity against human HL60 cells assessed as decrease in population doubling at 2.5 uM after 8 days; format: functional, cell-based
[13] = tested on: HL-60; test: Cytotoxicity against human HL60 cells assessed as cell viability after 48 hrs by MTT assay; format: functional, cell-based; conditions: HL-60, 48 h
Summary of the method: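 HL60 cells were seeded at 1.0 × 10³ per well and exposed to a range of compound concentrations for 48 h at 37 °C in 5% CO2. MTT (5 mg/mL) was added for 4 h, formazan was dissolved in DMSO and OD was read at 570 nm. Each dose was run in triplicate, and IC50 was taken from mean OD versus concentration curves.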

[14] = tested on: HL-60; test: Induction of telomere shortening in human HL60 cells at 0.625 uM after 16 days by telomeric restriction fragment length assay; format: functional, cell-based
Summary of the method: as §4

[15] = tested on: Nucleic Acid; test: Binding affinity to G4 site of human oligonucleotide telomeric HT6 G-quadruplex DNA by NMR spectroscopy; format: nucleic-acid assay
Summary of the method: as §3

[16] = tested on: HL-60; test: Growth inhibition of human HL60 cells assessed as decrease in population doubling at 1.25 uM after 12 days; format: functional, cell-based
[17] = tested on: HL-60; test: Growth inhibition of human HL60 cells assessed as decrease in population doubling at 0.625 uM after 16 days; format: functional, cell-based
[18] = tested on: HL-60; test: Growth inhibition of human HL60 cells assessed as decrease in population doubling at 2.5 uM after 12 days; format: functional, cell-based
[19] = tested on: HL-60; test: Induction of senescence in human HL60 cells assessed enlarged cells measured every 4 days for 16 days by optical microscopy; format: functional, cell-based
Summary of the method: (§5)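 After 16 days of long-term HL60 culture with ligand renewed every 4 days (1.25 µM shown, versus 0.1% DMSO), cells were fixed in 2% formaldehyde/0.2% glutaraldehyde for 15 min at room temperature. They were washed with PBS and stained overnight at 37 °C with X-gal (1 mg/mL). SA-β-Gal and enlarged or flattened morphology were scored by optical microscopy.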

[20] = tested on: Nucleic Acid; test: Binding affinity to human oligonucleotide telomeric HT6 G-quadruplex DNA at 0.5:1 ligand to quadruplex ratio by NMR spectroscopy; format: nucleic-acid assay
Summary of the method: as §3

[21] = tested on: HL-60; test: Induction of senescence in human HL60 cells assessed as beta galactosidase activity at 1.25 uM measured every 4 days for 16 days; format: functional, cell-based
Summary of the method: as §5

[22] = tested on: HL-60; test: Induction of senescence in human HL60 cells assessed flattened cells measured every 4 days for 16 days by optical microscopy; format: functional, cell-based
Summary of the method: as §5

Chain of Telomerase reverse transcriptase (O14746 whole entry): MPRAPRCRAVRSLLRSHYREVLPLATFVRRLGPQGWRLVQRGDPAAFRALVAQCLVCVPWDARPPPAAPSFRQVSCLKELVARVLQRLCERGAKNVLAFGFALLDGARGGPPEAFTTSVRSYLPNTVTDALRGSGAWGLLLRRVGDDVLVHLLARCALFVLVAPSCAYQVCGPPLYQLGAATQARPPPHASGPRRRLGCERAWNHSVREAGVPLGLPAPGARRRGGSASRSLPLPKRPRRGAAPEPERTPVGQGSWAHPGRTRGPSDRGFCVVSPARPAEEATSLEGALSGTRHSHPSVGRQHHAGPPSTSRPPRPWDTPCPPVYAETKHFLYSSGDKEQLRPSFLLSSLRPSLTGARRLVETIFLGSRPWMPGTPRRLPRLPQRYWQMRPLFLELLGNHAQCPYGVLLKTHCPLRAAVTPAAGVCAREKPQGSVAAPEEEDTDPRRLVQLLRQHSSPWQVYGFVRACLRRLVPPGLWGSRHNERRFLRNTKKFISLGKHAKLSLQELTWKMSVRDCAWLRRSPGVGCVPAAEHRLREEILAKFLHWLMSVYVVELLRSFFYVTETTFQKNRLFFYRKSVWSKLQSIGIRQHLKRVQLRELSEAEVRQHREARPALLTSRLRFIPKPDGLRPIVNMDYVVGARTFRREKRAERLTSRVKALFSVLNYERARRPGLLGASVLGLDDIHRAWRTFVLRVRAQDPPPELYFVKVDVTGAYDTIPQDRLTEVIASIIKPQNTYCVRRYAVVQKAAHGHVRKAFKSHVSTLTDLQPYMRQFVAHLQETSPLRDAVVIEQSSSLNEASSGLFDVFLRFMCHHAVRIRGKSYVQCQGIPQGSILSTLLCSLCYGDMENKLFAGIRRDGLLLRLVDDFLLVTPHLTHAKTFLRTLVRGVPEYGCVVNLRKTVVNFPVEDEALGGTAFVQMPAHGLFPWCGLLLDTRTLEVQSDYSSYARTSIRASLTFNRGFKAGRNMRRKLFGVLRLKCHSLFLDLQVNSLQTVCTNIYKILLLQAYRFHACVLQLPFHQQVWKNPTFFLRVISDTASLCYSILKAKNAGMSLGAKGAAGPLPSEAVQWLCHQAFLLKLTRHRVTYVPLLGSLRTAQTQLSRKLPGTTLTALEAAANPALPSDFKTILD

Row | SMILES | ΔTm [1] | Activity [2] | ΔTm [3] | further results
1 | CN(C)CCCNc1c2ccccc2nc2c1[nH]c1ccccc12 | 5.5 °C | inactive | 9.9 °C | –
2 | CN(C)CCCNc1nc(-c2ccc(Cl)cc2NC(=O)CNCCN2CCCCC2)nc2ccccc12 | 0.2 °C | – | 9.6 °C | –
3 | CN(C)CCCNc1nc(-c2ccc(Cl)cc2NC(=O)CCCN2CCOCC2)nc2ccccc12 | 0.1 °C | Active | 9.8 °C | –
4 | CN(C)CCCNc1nc(-c2ccc(Cl)cc2NC(=O)CCCN2CCN(C)CC2)nc2ccccc12 | 0.4 °C | Active | 14.7 °C | Activity [4]: inactive; pIC50 [5]: 5.11; pKd [6]: 6.56; Activity [7]: Active
5 | CCN(CC)CCCNCC(=O)Nc1cc(Cl)ccc1-c1nc(NCCCN(C)C)c2ccccc2n1 | 0.2 °C | – | 12.3 °C | –
6 | CN(C)CCCNc1nc(-c2ccc(Cl)cc2N)nc2ccccc12 | 0.3 °C | – | 0.7 °C | –
7 | CN(C)CCCNc1nc(-c2ccc(Cl)cc2NC(=O)CN2CCN(C)CC2)nc2ccccc12 | 0.3 °C | Active | 10.1 °C | Activity [8]: Active; Activity [4]: inactive; pIC50 [5]: 4.53; pKd [6]: 5.68
8 | CN(C)CCCNc1nc(-c2ccc(Cl)cc2NC(=O)CCN2CCCC2)nc2ccccc12 | 0.2 °C | – | 12.8 °C | –
9 | CN(C)CCCNCC(=O)Nc1cc(Cl)ccc1-c1nc(NCCCN(C)C)c2ccccc2n1 | 0.3 °C | Active | 13 °C | Activity [4]: inactive; pKd [6]: 6.47
10 | CN(C)CCCNc1nc(-c2ccc(Cl)cc2NC(=O)CCN2CCN(C)CC2)nc2ccccc12 | 0.3 °C | Active | 15.5 °C | Activity [9]: Active; Activity [10]: Active; Activity [11]: 1.2 kilobase; Activity [12]: Active; pIC50 [13]: 5.02; Activity [14]: Active; Activity [15]: Active; growth inhibition (GI) [16]: Active; growth inhibition (GI) [17]: Active; Activity [4]: inactive; growth inhibition (GI) [18]: Active; pIC50 [5]: 5.13; Activity [19]: Active; Activity [20]: Active; pKd [6]: 6.50; Activity [7]: Active; Activity [21]: Active; Activity [22]: Active
11 | CN(C)CCCNc1nc(-c2ccc(Cl)cc2NC(=O)CN2CCCC2)nc2ccccc12 | 0.1 °C | – | 7.4 °C | –
12 | CN(C)CCCNc1nc(-c2ccc(Cl)cc2NC(=O)CCN2CCCCC2)nc2ccccc12 | 0.2 °C | – | 11.8 °C | –
13 | CN(C)CCCNc1nc(-c2ccc(Cl)cc2NC(=O)CNCCN2CCCC2)nc2ccccc12 | 0.3 °C | – | 10.4 °C | –
14 | CN(C)CCCNc1nc(-c2ccc(Cl)cc2NC(=O)CN2CCCCC2)nc2ccccc12 | 0.2 °C | – | 5.4 °C | –
15 | CN(C)CCCNc1nc(-c2ccc(Cl)cc2NC(=O)CCN2CCOCC2)nc2ccccc12 | 0.1 °C | Active | 8.4 °C | –
16 | CN(C)CCCNCCC(=O)Nc1cc(Cl)ccc1-c1nc(NCCCN(C)C)c2ccccc2n1 | – | – | – | Activity [7]: Active
17 | CN(C)CCCNc1nc(-c2ccc(Cl)cc2NC(=O)CN2CCOCC2)nc2ccccc12 | 0 °C | Active | 3.9 °C | –
18 | CN(C)CCCNc1nc(-c2ccc(Cl)cc2NC(=O)CCCN2CCCCC2)nc2ccccc12 | 0.2 °C | – | 11.6 °C | –
19 | CCN(CC)CCC(=O)Nc1cc(Cl)ccc1-c1nc(NCCCN(C)C)c2ccccc2n1 | 0.1 °C | – | 14.4 °C | –
20 | CCN(CC)CC(=O)Nc1cc(Cl)ccc1-c1nc(NCCCN(C)C)c2ccccc2n1 | 0.1 °C | – | 4.5 °C | –
